{"source": "paper PMC6408977", "about": "(Journal of controlled release : official journal of the …, 2019)", "key": {"[1]": {"assay": "Tissue biodistribution measurements", "parameters": "species or system Balb/c mice", "conditions": "mouse, in vivo, iv", "outline": "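Female Balb/c mice, 8–12 weeks old, from an in-house colony (n = 3). Tissue radioactivity was measured at 1 h and 4 h post-injection, alongside whole-body SPECT/CT imaging at the same times.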"}, "albumin": {"target": "albumin", "conditions": "read-out: Albumin dissociation constant; cited from earlier work"}, "[2]": {"target": "human serum albumin (Homo sapiens) (UniProt P02768)", "conditions": "cited from earlier work"}}, "note": "Non-standard residues stand in square brackets, D forms with d. Residues, ends and D or L forms follow the SMILES beside them. Tyr(3-I) = N[C@@H](Cc1ccc(O)c(I)c1)C(=O)O"}
{"molecule": "CC(C)C[C@H](NC(=O)CNC(=O)[C@H](C)NC(=O)[C@H](Cc1ccc(O)c(I)c1)NC(=O)CN)C(=O)N[C@@H](C)C(=O)NCC(=O)N[C@@H](CC(C)C)C(=O)N[C@@H](CC(C)C)C(=O)NCC(=O)N[C@@H](CC(C)C)C(=O)N[C@@H](CCC(=O)O)C(=O)NCC(=O)N[C@@H](CC(C)C)C(=O)N[C@@H](CC(C)C)C(=O)NCC(=O)N[C@@H](CC(C)C)C(=O)N1CCC[C@H]1C(=O)N[C@@H](CC(C)C)C(=O)NCC(=O)N[C@@H](CC(C)C)C(=O)N[C@@H](CC(C)C)C(=O)N[C@@H](CCC(=O)O)C(=O)NCC(=O)N[C@@H](CC(C)C)C(=O)N[C@@H](Cc1c[nH]c2ccccc12)C(=O)N[C@@H](CC(C)C)C(=O)NCC(=O)N[C@@H](CC(C)C)C(=O)N[C@@H](CCC(=O)O)C(=O)N[C@@H](CC(C)C)C(=O)N[C@@H](CCC(=O)O)C(=O)NCC(=O)N[C@@H](CC(N)=O)C(=O)O", "note": "[^125I-ATRAM] (H-G[Tyr(3-I)]AGLAGLLGLEGLLGLPLGLLEGLWLGLELEGN-OH; N-terminus and C-terminus assumed)", "values": [{"measurement": "tissue uptake at 1 h", "setting": "[1]", "value": 18, "unit": "%ID/g"}, {"measurement": "tissue uptake at 4 h", "setting": "[1]", "value": 10, "unit": "%ID/g"}]}
{"molecule": "CC1(C)S[C@@H]2[C@H](NC(=O)Cc3ccccc3)C(=O)N2[C@H]1C(=O)O", "note": "[penicillin G]", "values": [{"measurement": "Kd", "setting": "albumin", "value": 833, "unit": "µM"}]}
{"molecule": "insulin detemir (from UniProt P01308)", "values": [{"measurement": "Kd", "setting": "[2]", "value": 4.16, "unit": "µM"}]}
